Measurements published in ChEMBL document CHEMBL4414663, “Pyrazole-4-Carboxamide (YW2065): A Therapeutic Candidate for Colorectal Cancer via Dual Activities of Wnt/β-Catenin Signaling Inhibition and AMP-Activated Protein Kinase (AMPK) Activation” (J Med Chem, 2019).
Calls of active or inactive are those of the source. The rule behind the calls is not given here.

How the values were obtained:
[1] = Inhibition of Wnt/beta-Catenin signaling (unknown origin) expressed in recombinant human Wnt-3a-induced Wnt-HEK293 cells incubated for 24 hrs by luciferase reporter gene assay; format: cell-based
Procedure, shortened: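 Stably transfected Wnt-HEK293 cells, 2000/well in DMEM + 10% FBS, incubated overnight at 37 °C. Compounds pin-transferred, then recombinant human Wnt-3a added (200 ng/mL stock); unstimulated control wells received medium. After 24 h at 37 °C, ONE-Glo luminescence read after 30 min at room temperature; CellTiter-Fluor viability read in parallel. IC50 reported as mean ± SD of three independent experiments.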

SW480 [2] = experiment: Growth inhibition of human SW480 cells by Cell-titer-fluor reagent based assay; format: functional
Homo sapiens [3] = species: Homo sapiens; experiment: Potency index, ratio of IC50 for pyrvinium to test compound for inhibition of Wnt/beta-Catenin signaling (unknown origin) expressed in recombinant human Wnt-3a-induced Wnt-HEK293 cells incubated for 24 hrs by luciferase reporter gene assay; format: cell-based
Homo sapiens [4] = species: Homo sapiens; experiment: Potency index, ratio of IC50 for XAV939 to test compound for inhibition of Wnt/beta-Catenin signaling (unknown origin) expressed in recombinant human Wnt-3a-induced Wnt-HEK293 cells incubated for 24 hrs by luciferase reporter gene assay; format: cell-based
SW480 [5] = experiment: Growth inhibition of human SW480 cells at 50 uM by Cell-titer-fluor reagent based assay relative to control; format: functional; settings: read-out: GI
Homo sapiens [6] = species: Homo sapiens; experiment: Inhibition of Wnt/beta-Catenin signaling (unknown origin) expressed in recombinant human Wnt-3a-induced Wnt-HEK293 cells assessed as increase in beta-catenin degradation at 1 uM by Western blot analysis; format: cell-based
[7] = molecular target: AMP-activated protein kinase, AMPK (Homo sapiens) (UniProt P54646+O43741+P54619+Q9UGJ0+Q9Y478+Q13131+Q9UGI9); experiment: Activation of AMPK in HEK293 cells over-expressing Axin-1 assessed as increase in AMPK phosphorylation at T172 residue at 10 uM incubated for 24 hrs by Western blot analysis; format: cell-based

SMILES: CCc1ccccc1-n1ncc(C(=O)Nc2cccc(C)n2)c1C
- IC50 [1]: 380 nM

SMILES: Cc1c(C(=O)Nc2ccc3ccccc3n2)cnn1-c1ccccc1
- GI50 (SW480 [2]): 23900 nM
- IC50 [1]: 2.2 nM
- Ratio IC50 (Homo sapiens [3]): > 300
- Ratio IC50 (Homo sapiens [4]): > 200
- inhibition of growth at 50 µM (SW480 [5]): > 50%

SMILES: CCc1ccccc1-n1ncc(C(=O)Nc2cc3ccccc3cn2)c1C
- IC50 [1]: > 1000 nM

SMILES: Cc1ccccc1-n1nc(C(=O)Nc2ccc3ccccc3n2)cc1C
- IC50 [1]: 250 nM

SMILES: Cc1ccc(C)c(-n2ncc(C(=O)Nc3ccc4ccccc4n3)c2C)c1
- GI50 (SW480 [2]): 24600 nM
- IC50 [1]: 14 nM
- inhibition of growth at 50 µM (SW480 [5]): > 50%

SMILES: O=C(Nc1ccc2ccccc2n1)c1cnn(-c2ccccc2)c1Cl
- IC50 [1]: 29 nM

SMILES: CCc1ccccc1-n1ncc(C(=O)Nc2ccc3ccccc3n2)c1C
- GI50 (SW480 [2]): 9700 nM
- IC50 [1]: 1.2 nM
- inhibition of growth at 50 µM (SW480 [5]): > 50%

SMILES: Oc1nc(-c2ccc(C(F)(F)F)cc2)nc2c1CSCC2
- GI50 (SW480 [2]): > 50000 nM
- IC50 [1]: 450 nM

SMILES: Cc1c(C(=O)Nc2ccc3ccccc3n2)cnn1-c1cccc(Cl)c1F
- GI50 (SW480 [2]): 9000 nM
- IC50 [1]: 14 nM
- inhibition of growth at 50 µM (SW480 [5]): > 50%

SMILES: Cc1c(C(=O)Nc2ccc3ccccc3n2)cnn1-c1c(F)cccc1F
- IC50 [1]: 1.6 nM

SMILES: Cc1cccc(C)c1-n1ncc(C(=O)Nc2ccc3ccccc3n2)c1C
- GI50 (SW480 [2]): 7200 nM
- IC50 [1]: 26 nM
- inhibition of growth at 50 µM (SW480 [5]): > 50%

SMILES: CCc1ccccc1-n1nc(C(=O)Nc2ccc3ccccc3n2)cc1C
- IC50 [1]: 67 nM

SMILES: CC(C)c1c(C(=O)Nc2ccc3ccccc3n2)cnn1-c1ccccc1
- GI50 (SW480 [2]): 17300 nM
- IC50 [1]: 15 nM
- inhibition of growth at 50 µM (SW480 [5]): > 50%

SMILES: O=C(Nc1ccc2ccccc2n1)c1cnn(-c2ccccc2)c1Br
- IC50 [1]: 3.7 nM

SMILES: O=C(Nc1ccc2ccccc2n1)c1nn(-c2ccccc2)c2c1CCCC2
- IC50 [1]: 260 nM

SMILES: Cc1cccnc1-n1ncc(C(=O)Nc2ccc3ccccc3n2)c1C
- IC50 [1]: 2.2 nM

SMILES: CCc1c(C(=O)Nc2ccc3ccccc3n2)cnn1-c1ccccc1
- IC50 [1]: 1.7 nM

SMILES: CCc1ccccc1-n1ncc(C(=O)Nc2ccc3ccccc3c2)c1C
- IC50 [1]: > 1000 nM

SMILES: Cc1c(C(=O)Nc2ccc3ccccc3n2)cnn1-c1ccc(F)cc1F
- IC50 [1]: 16 nM

SMILES: Cc1cc(C(=O)Nc2ccc3ccccc3n2)nn1-c1ccccc1
- IC50 [1]: 637 nM

SMILES: Cc1cc(/C=C/c2ccc3cc(N(C)C)ccc3[n+]2C)c(C)n1-c1ccccc1 [PYRVINIUM]
- GI50 (SW480 [2]): 3700 nM
- inhibition (Homo sapiens [6]): Active
- IC50 [1]: 750 nM

SMILES: Cc1c(C(=O)Nc2ccc3ccccc3n2)cnn1-c1c(F)cccc1Br
- GI50 (SW480 [2]): 3900 nM
- IC50 [1]: 3.2 nM
- inhibition of growth at 50 µM (SW480 [5]): > 50%

SMILES: Cc1ccccc1-n1nnc(C(=O)Nc2ccc3ccccc3n2)c1C
- Activity [7]: Active
- inhibition (Homo sapiens [6]): Active

SMILES: CN(C)c1c(C(=O)Nc2ccc3ccccc3n2)cnn1-c1ccccc1
- IC50 [1]: 6 nM

SMILES: O=C(Nc1ccc2ccccc2n1)c1nn(-c2ccccc2)c2c1CCC2
- IC50 [1]: 140 nM

SMILES: Cc1c(C(=O)Nc2ccc3ccccc3n2)cnn1-c1ccccc1F
- GI50 (SW480 [2]): 33300 nM
- IC50 [1]: 0.92 nM
- inhibition of growth at 50 µM (SW480 [5]): > 50%
